Assay results gathered from unrelated publications.
Organism: Mycobacterium tuberculosis
Effect on: microbial growth

`CN(C)c1ccc(C=NC2=NN(c3ccccc3)C(=O)C2=NNc2nc(-c3ccccc3)cs2)cc1` gave an MIC of 6.25 µg/mL (resazurin; H37RV).
For `O=[N+]([O-])c1ccc(/C(O)=C/C(=S)S)cc1`, the MIC was 7.8 µg/mL (H37RA).
With `O=C(NN1C(=O)CSC12CCC(c1ccccc1)CC2)c1[nH]c2ccc(Cl)cc2c1-c1ccccc1` (stereo not drawn) the MIC was 3.9 µM (ATCC27294 H37RV).
`Cc1ccc(C)n1-c1ccc(-c2nnc(-c3ccc(N(C)C)cc3)[nH]2)cc1` gave an MIC of 16 µg/mL (broth dilution; H37RV; 21 days).
`CC1SC2(CCCC2)N(NC(=O)c2[nH]c3ccc(Cl)cc3c2-c2ccccc2)C1=O` (stereo not drawn) has an MIC of 250 µM (ATCC27294 H37RV).
`C[C@H]1COc2c(N3CCN(C)CC3)c(F)cc3c(=O)c(C(=O)O)cn1c23` gave an MIC of 0.12 µg/mL (resazurin; H37RA; 14 days).
For `C=CCOc1cc(O)cc(O)c1C(=O)[C@@H](C)CC`, the MIC was 100 µg/mL (broth dilution; H37RV).
`COC(=O)c1cc(-c2cccc(NC(=O)Nc3cccc(Cl)c3)c2)on1` has an MIC of 0.5 µg/mL (ATCC27294 H37RV; 7 days).
For `Cc1cc(=O)[nH]n1C(=O)c1ccc(-n2c(C)ccc2C)cc1`, the MIC was 2 µg/mL (broth dilution; H37RV; 21 days).
For `Nc1ncnc2c1ncn2[C@@H]1O[C@H](COS(N)(=O)=O)[C@@H](O)[C@H]1O`, the MIC was 0.16 µg/mL (H37RV).
For `NNC(=O)c1ccncc1`, the MIC was 0.14 µM (W4).
`CCCCCCCCCCC[C@@H](C[C@@H]1OC(=O)[C@H]1CCCCCC)OC(=O)[C@H](CC(C)C)NC=O` gave an MIC of 24 µg/mL (resazurin; H37RA).
`COC(=O)c1cc(-c2cccc(NC(=S)Nc3cccc(Cl)c3)c2)on1` gave an MIC of 4 µg/mL (ATCC27294 H37RV; 7 days).
With `Cc1c(Cc2ccc(Cl)cc2)c(=O)n2c([nH]c3ccccc32)c1C#N` the MIC was 1 µg/mL (broth dilution; H37RV).
`Cc1cn2c(C(=O)NCc3ccc(S(F)(F)(F)(F)F)cc3)c(C)nc2s1` has an MIC of 0.078 µM (resazurin; H37RV).
With `COC(=O)c1cc(-c2cccc(NC(=S)NC3CCCCC3)c2)on1` the MIC was 2 µg/mL (ATCC27294 H37RV; 7 days).
`Cc1ccc2nc(C)c(C(=O)NCc3cccc(S(F)(F)(F)(F)F)c3)n2c1` gave an MIC of 0.2 µM (H37RV; 5 days).
For `Cc1c(Cc2ccccc2Cl)c(=O)n2c([nH]c3ccccc32)c1C#N`, the MIC was over 128 µg/mL (broth dilution; H37RV).
With `C=C[C@@H](O)C#CC#C[C@@H](O)/C=C\CCCCCCC` the MIC was 26.7 µg/mL (resazurin; ATCC27294 H37RV; 7 days).
`Cc1ccn2c(C(=O)NCc3ccc(S(F)(F)(F)(F)F)cc3)c(C)nc2c1` has an MIC of 0.25 µM (H37RV; 5 days).
For `COC(=O)c1cc(-c2cccc(NC(=S)Nc3ccc(C#N)cc3)c2)on1`, the MIC was 2 µg/mL (ATCC27294 H37RV; 7 days).
For `CC1CC(C)(C)CC2(C1)SCC(=O)N2NC(=O)c1[nH]c2ccc(Cl)cc2c1-c1ccccc1` (stereo not drawn), the MIC was 500 µM (ATCC27294 H37RV).
For `CO[C@H]1/C=C/O[C@@]2(C)Oc3c(C)c(O)c4c(O)c(c(/C=N/N5CCN(C)CC5)c(O)c4c3C2=O)NC(=O)/C(C)=C\C=C\[C@H](C)[C@H](O)[C@@H](C)[C@@H](O)[C@@H](C)[C@H](OC(C)=O)[C@@H]1C`, the MIC was 0.06 µg/mL (resazurin; H37RA; 14 days).
For `NNC(=O)c1ccncc1`, the MIC was 0.8 µM (resazurin; H37RV).
The MIC of `Cc1ccc(C)n1-c1ccc(-c2nnc(-c3c(Cl)cccc3Cl)[nH]2)cc1` is reported as 8 µg/mL (broth dilution; H37RV; 21 days).
With `CO[C@H]1/C=C/O[C@@]2(C)Oc3c(C)c(O)c4c(O)c(c(/C=N/N5CCN(C)CC5)c(O)c4c3C2=O)NC(=O)/C(C)=C\C=C\[C@H](C)[C@H](O)[C@@H](C)[C@@H](O)[C@@H](C)[C@H](OC(C)=O)[C@@H]1C` the MIC was 0.003 µM (H37RV; 5 days).
`O=C(CNS(=O)(=O)c1ccc([N+](=O)[O-])cc1[N+](=O)[O-])N1CCN(C(c2ccc(F)cc2)c2ccc(F)cc2)CC1` gave an MIC of 25 µg/mL (ATCC27294 H37RV).
`CC(C)[C@H]1CO[C@]23CCN(Cc4ccc(C(F)(F)F)cc4)C[C@H]2CCC(=O)N13` gave an MIC of 0.16 µM (H37RV; 7 days).
With `CO[C@H]1/C=C/O[C@@]2(C)Oc3c(C)c(O)c4c(O)c(c(/C=N/N5CCN(C)CC5)c(O)c4c3C2=O)NC(=O)/C(C)=C\C=C\[C@H](C)[C@H](O)[C@@H](C)[C@@H](O)[C@@H](C)[C@H](OC(C)=O)[C@@H]1C` the MIC was 0.02 µg/mL.
The MIC of `O=C1C(=NNc2nc(-c3ccccc3)cs2)C(N=Cc2ccc(Cl)cc2)=NN1c1ccccc1` is reported as 25 µg/mL (resazurin; H37RV).
With `COC(=O)c1cc(-c2cccc(NC(=O)Nc3ccccc3OC)c2)on1` the MIC was 0.5 µg/mL (ATCC27294 H37RV; 7 days).
`CC1=NN(CNc2ccc(O)cc2)C(=O)C1=NNn1c(-c2ccccc2)nc2ccccc2c1=O` gave an MIC of 53.5 µM (resazurin; H37RV).
With `CO[C@H]1/C=C/O[C@@]2(C)Oc3c(C)c(O)c4c(O)c(c(/C=N/N5CCN(C)CC5)c(O)c4c3C2=O)NC(=O)/C(C)=C\C=C\[C@H](C)[C@H](O)[C@@H](C)[C@@H](O)[C@@H](C)[C@H](OC(C)=O)[C@@H]1C` the MIC was 0.85 µg/mL (H37RV).
`COC(=O)c1cc(-c2cccc(NC(=S)Nc3ccc(F)cc3)c2)on1` gave an MIC of 4 µg/mL (ATCC27294 H37RV; 7 days).
The MIC of `NNC(=O)c1ccncc1` is reported as 0.22 µM (THP-1, H37RV).
`O=C1C(=NNc2nc(-c3ccccc3)cs2)C(N=Cc2ccc([N+](=O)[O-])cc2)=NN1c1ccccc1` gave an MIC of 25 µg/mL (resazurin; H37RV).
With `COC(=O)c1cc(-c2cccc(NC(=O)Nc3ccccc3C)c2)on1` the MIC was 2 µg/mL (ATCC27294 H37RV; 7 days).
`C[C@@H]1CN2c3c(cc4c(N5CC[C@@H](O)C5)noc4c3F)CC3(C(=O)NC(=O)NC3=O)[C@H]2[C@H](C)N1C#N` gave an MIC of 7.8 µM (H37RV).
With `COC(=O)c1cc(-c2cccc(NC(=O)Nc3ccc(Cl)cc3)c2)on1` the MIC was 2 µg/mL (ATCC27294 H37RV; 7 days).
For `Cc1cc(N)c2ccccc2[n+]1CCCCCCCCCC[n+]1c(C)cc(N)c2ccccc21`, the MIC was 1.2 µg/mL (broth dilution).
`O=C(CCNS(=O)(=O)c1ccccc1[N+](=O)[O-])N1CCN(C(c2ccc(F)cc2)c2ccc(F)cc2)CC1` gave an MIC of over 25 µg/mL (ATCC27294 H37RV).
The MIC of `O=C1C(=NNc2nc(-c3ccccc3)cs2)C(N=Cc2ccc(O)cc2O)=NN1c1ccccc1` is reported as 6.25 µg/mL (resazurin; H37RV).
`O=C1COCCN1c1ccc(CO[C@@H]2COc3nc([N+](=O)[O-])cn3C2)cc1F` gave an MIC of 0.4 to 0.8 µg/mL (H37RV).
With `CCC1CCC2(CC1)SCC(=O)N2NC(=O)c1[nH]c2ccc(Cl)cc2c1-c1ccccc1` (stereo not drawn) the MIC was 250 µM (ATCC27294 H37RV).
`CCCCCCC/C=C\C(O)C#CC#CC(=O)CCOC` (stereo not drawn) has an MIC of over 60 µg/mL (resazurin; ATCC27294 H37RV; 7 days).
The MIC of `COc1cc(C=NC2=NN(c3ccccc3)C(=O)C2=NNc2nc(-c3ccccc3)cs2)ccc1O` is reported as 12.5 µg/mL (resazurin; H37RV).
The MIC of `COc1ccc2cc(-c3nc(C(C)(C)C)[nH]c3-c3ccnc(N)c3)ccc2c1` is reported as 5.4 µM (ATCC27294 H37RV).
For `O=C1C(Cl)=C(Cl)C(=O)c2ccccc21`, the MIC was 10 µg/mL (H37RV; 14 days).
With `CO[C@H]1/C=C/O[C@@]2(C)Oc3c(C)c(O)c4c(O)c(c(/C=N/N5CCN(C)CC5)c(O)c4c3C2=O)NC(=O)/C(C)=C\C=C\[C@H](C)[C@H](O)[C@@H](C)[C@@H](O)[C@@H](C)[C@H](OC(C)=O)[C@@H]1C` the MIC was 0.061 µM (resazurin; H37RV; 7 days).
`Cc1ccc(C)n1-c1ccc(-c2n[nH]c(=S)[nH]2)cc1` gave an MIC of 2 µg/mL (broth dilution; H37RV; 21 days).
The MIC of `C[C@@H]1CN(c2nc(=O)c3cc(C(F)(F)F)cc(C#N)c3s2)[C@@H](C)CN1CC1CCCCC1` is reported as over 2 µM (resazurin; H37RV).
